Values belong to the molecule of their own block, whether it stands above or below them. Calls of active or inactive are those of the source. The calls are words filed in the database; no cut-off is given here. Non-standard residues stand in square brackets, D forms with d. Residues, ends and D or L forms follow the SMILES beside them. ξ: configuration not given here. *: point of attachment. Benzoyl(2-OMe,5-SO2F) = COc1ccc(S(=O)(=O)F)cc1C(=O)*; Benzoyl(3-SO2F) = O=C(c1cccc(S(=O)(=O)F)c1)*; Benzoyl(4-SO2F) = O=C(c1ccc(S(=O)(=O)F)cc1)*; X1 = Cc1ccc(S(=O)(=O)F)cc1C(=O)*; hSer = N[C@@H](CCO)C(=O)O; Nle = CCCC[C@H](N)C(=O)O; Dap = NC[C@H](N)C(=O)O; ξAbu = CCC(N)C(=O)O
Legend:
[1] = target: T1, Induced myeloid leukemia cell differentiation protein Mcl-1 (Homo sapiens, UniProt Q07820); test: Inhibition of human Mcl-1 (172 to 323 residues) expressed in Escherichia coli BL21 using biotinylated-BH3 peptide as substrate measured after 2 hrs by DELFIA displacement assay
T1 sequence (Q07820 whole entry, the tested form may be a part): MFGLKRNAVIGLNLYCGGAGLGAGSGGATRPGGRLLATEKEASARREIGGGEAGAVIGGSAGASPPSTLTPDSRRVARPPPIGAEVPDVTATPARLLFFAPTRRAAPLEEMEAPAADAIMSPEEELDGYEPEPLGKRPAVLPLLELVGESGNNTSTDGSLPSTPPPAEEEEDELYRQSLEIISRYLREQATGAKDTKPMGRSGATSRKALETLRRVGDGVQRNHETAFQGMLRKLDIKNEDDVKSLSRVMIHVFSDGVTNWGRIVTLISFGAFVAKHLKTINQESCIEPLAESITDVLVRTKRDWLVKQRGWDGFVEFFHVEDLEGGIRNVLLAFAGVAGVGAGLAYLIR

[2] = target: T1, Induced myeloid leukemia cell differentiation protein Mcl-1; test: Binding affinity to human Mcl-1 assessed as covalent adduct formation by measuring band shift at 100 uM measured after 2 hrs by SDS-PAGE analysis
Procedure, shortened: (§1)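 Protein (hMcl-1 His-tagged construct, or His-tagged hBfl-1 residues 1–149) at 10 μM was incubated with or without agent at 100 μM for 2 h at room temperature in 25 mM TRIS pH 7.5, 150 mM NaCl, 1 mM DTT. Samples were run on 12% Bis-Tris SDS-PAGE with MOPS running buffer and Coomassie-type stained.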

Bcl-2-related protein A1 = target: T2, Bcl-2-related protein A1 (Homo sapiens, UniProt Q16548); test: Inhibition of human Bfl-1 (1 to 149 residues) expressed in Rosetta-gami (DE3) using biotinylated-BH3 peptide as substrate measured after 2 hrs by DELFIA displacement assay
T2 sequence (Q16548 whole entry): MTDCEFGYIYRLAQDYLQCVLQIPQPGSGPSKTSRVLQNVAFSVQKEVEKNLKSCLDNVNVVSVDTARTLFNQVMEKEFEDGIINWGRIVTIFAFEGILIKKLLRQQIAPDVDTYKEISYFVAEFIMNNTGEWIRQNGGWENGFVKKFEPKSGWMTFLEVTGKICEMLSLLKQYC

[3] = target: T3, Bcl-2-related protein A1 (Homo sapiens) (UniProt Q16548); test: Binding affinity to human Bfl-1 assessed as covalent adduct formation by measuring band shift at 100 uM measured after 2 hrs by SDS-PAGE analysis
T3 sequence (whole entry): T2 sequence (Q16548 whole entry)
Procedure, shortened: as §1

[4] = target: T1, Induced myeloid leukemia cell differentiation protein Mcl-1; test: Inhibition of human Mcl-1 assessed as inhibition constant by DELFIA displacement assay
Procedure, shortened: (§2)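 His-tagged hMcl-1 (16 nM) and Eu-N1 anti-6xHis antibody (22.2 ng/well) were pre-bound for 2 h to streptavidin wells coated with biotinylated BIM BH3 peptide (600 ng/mL). Test peptide was then added for 0–40 min at RT, followed by washing, enhancement solution and time-resolved fluorescence at ex 340/em 615 nm. kobs was taken from the slope of % inhibition versus time. Ki and kinact came from a hyperbolic fit of kobs against concentration.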

[5] = target: T1, Induced myeloid leukemia cell differentiation protein Mcl-1; test: Inhibition of human Mcl-1 assessed as Kinact by DELFIA displacement assay
Procedure, shortened: as §2

[6] = Stability of the compound in pH 7.4 buffer assessed as intact compound after 3.5 hrs by one-dimensional 1H-NMR analysis; assay type: physicochemical; settings: read-out: Stability
[7] = Stability of the compound in pH 7.4 buffer assessed as half life by one-dimensional 1H-NMR analysis; assay type: physicochemical
[8] = target: T1, Induced myeloid leukemia cell differentiation protein Mcl-1; test: Binding affinity to human Mcl-1 assessed as covalent adduct formation by measuring increase in molecular weight at 100 uM by mass spectrometry analysis
A549 [9] = test: Prevention of thermal denaturation of proteins in human A549 cells assessed as rescue of protein level at 100 uM by Western blotting analysis; assay type: functional, cell-based
Procedure, shortened: (§3)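 Cellular thermal shift: one million A549 cells were plated overnight and treated 1 h with 1% DMSO or 100 μM agent. Cells were harvested, protease inhibitors added, and heated 3 min at various temperatures. After lysis, the supernatant was analysed by western blot for Mcl-1.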

[10] = target: T1, Induced myeloid leukemia cell differentiation protein Mcl-1; test: Degradation of human Mcl-1 in A549 cells assessed as decrease in Mcl-1 protein levels with DMSO for 1 hr by spiking cell lysate assay; assay type: cell-based
Procedure, shortened: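 A549 cells (Ham's F-12/GlutaMAX, 10% FBS, PenStrep, 0.5 μg/mL puromycin) were lysed 20 min on ice in Tris pH 7.4/Triton/deoxycholate/SDS/IGEPAL/EDTA buffer with protease and phosphatase inhibitors, then centrifuged. Protein-quantified supernatants were incubated 1 h at 37 °C with DMSO or 100 μM agent. Immunoblot used PVDF, anti-Mcl-1 and anti-β-tubulin (4 °C overnight), and ECL.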

A549 [11] = test: Induction of decrease in human Mcl-1 level in A549 cells measured up to 100 uM in presence of carfilzomib treated for 2 hrs by Western blot analysis; assay type: functional, cell-based
Procedure, shortened: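 A549 cells were treated 2 h with DMSO, 50 or 100 μM agent, with or without 30 min pre-treatment with 1 μM carfilzomib. Lysates were immunoblotted for Mcl-1 and β-tubulin. Densitometry gave Mcl-1 relative to β-tubulin from two independent experiments. Significance was by one-way ANOVA with Dunnett post-test.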

[12] = target: T1, Induced myeloid leukemia cell differentiation protein Mcl-1; test: Binding affinity to human Mcl-1 in human A549 cells assessed as denaturation thermal shift at 100 uM by cellular thermal shift assay; assay type: cell-based
Procedure, shortened: as §3

IC50 [1]: 1600 nM
Molecule: CCCC[C@H](NC(=O)[C@H](C)NC(=O)[C@H](CC(=O)O)NC(=O)CNC(=O)[C@@H](NC(=O)[C@H](CCCNC(=N)N)NC(=O)[C@H](CCCNC(=N)N)NC(=O)[C@H](CC(C)C)NC(=O)[C@H](C)NC(=O)[C@H](CCC(N)=O)NC(=O)[C@H](C)NC(=O)[C@@H](NC(=O)[C@H](C)N)[C@@H](C)CC)[C@@H](C)CC)C(=O)O (H-AIAQALRRIGDA[Nle]-OH)

IC50 [1]: 2200 nM
Molecule: H-AIAQALRRIGDAF-OH

IC50 [1]: > 10000 nM
Molecule: H-ALAQALREIGDAR-OH

IC50 [1]: 261 nM
Molecule: Ac-AIAEALRRIGDAF-NH2

IC50 [1]: 1200 nM
Molecule: H-AIAQALRRIGDAL-OH

IC50 [1]: 3000 nM
Molecule: CC[C@H](C)[C@H](NC(=O)[C@H](CCCNC(=N)N)NC(=O)[C@H](CCCNC(=N)N)NC(=O)[C@H](CC(C)C)NC(=O)[C@H](CCO)NC(=O)[C@H](CCC(N)=O)NC(=O)[C@H](C)NC(=O)[C@H](CC(C)C)NC(=O)[C@H](C)N)C(=O)NCC(=O)N[C@@H](CC(=O)O)C(=O)N[C@@H](C)C(=O)N[C@@H](Cc1ccccc1)C(=O)O (H-ALAQ[hSer]LRRIGDAF-OH)

More lines, now with the values behind:

Molecule: CCC(NC(=O)[C@H](CCC(N)=O)NC(=O)[C@H](C)NC(=O)[C@@H](NC(=O)[C@H](C)N)[C@@H](C)CC)C(=O)N[C@@H](CC(C)C)C(=O)N[C@@H](CCCNC(=N)N)C(=O)N[C@@H](CCCNC(=N)N)C(=O)N[C@H](C(=O)NCC(=O)N[C@@H](CC(=O)O)C(=O)N[C@@H](C)C(=O)N[C@@H](Cc1ccccc1)C(=O)O)[C@@H](C)CC (stereo partly specified) (H-AIAQ[ξAbu]LRRIGDAF-OH)
IC50 [1]: 1300 nM

Molecule: CC[C@H](C)[C@H](NC(=O)[C@H](CCCNC(=N)N)NC(=O)[C@H](CCCNC(=N)N)NC(=O)[C@H](CC(C)C)NC(=O)[C@H](CCC(N)=O)NC(=O)[C@H](CCC(=O)O)NC(=O)[C@H](C)NC(=O)[C@@H](NC(=O)[C@H](CNC(=O)c1cc(S(=O)(=O)F)ccc1C)NC(C)=O)[C@@H](C)CC)C(=O)NCC(=O)N[C@@H](CC(=O)O)C(=O)N[C@@H](CCCNC(=N)N)C(=O)N[C@@H](Cc1ccccc1)C(N)=O (Ac-[Dap](X1)IAEQLRRIGDRF-NH2)
Activity [2]: Active
IC50 (Bcl-2-related protein A1): > 1000 nM
Activity [3]: inactive
Ki [4]: 37 nM
Kinact [5]: 1.16 min⁻¹
remaining at 3.5 h [6]: > 80%
half-life [7]: > 3.5 h
Activity [8]: Active
Activity (A549 [9]): inactive
IC50 [1]: 19.1 nM

Molecule: CC[C@H](C)[C@H](NC(=O)[C@H](CCCNC(=N)N)NC(=O)[C@H](CCCNC(=N)N)NC(=O)[C@H](CC(C)C)NC(=O)[C@H](CCC(N)=O)NC(=O)[C@H](CCC(=O)O)NC(=O)[C@H](C)NC(=O)[C@@H](NC(=O)[C@H](CNC(=O)c1ccc(S(=O)(=O)F)cc1)NC(C)=O)[C@@H](C)CC)C(=O)NCC(=O)N[C@@H](CC(=O)O)C(=O)N[C@@H](CCCNC(=N)N)C(=O)N[C@@H](Cc1ccccc1)C(N)=O (Ac-[Dap](Benzoyl(4-SO2F))IAEQLRRIGDRF-NH2)
IC50 (Bcl-2-related protein A1): > 5000 nM
IC50 [1]: 94 nM

Molecule: CC[C@H](C)[C@H](NC(=O)[C@H](CCCNC(=N)N)NC(=O)[C@H](CCCNC(=N)N)NC(=O)[C@H](CC(C)C)NC(=O)[C@H](CCC(N)=O)NC(=O)[C@H](CCC(=O)O)NC(=O)[C@H](C)NC(=O)[C@@H](NC(=O)[C@H](CNC(=O)c1cccc(S(=O)(=O)F)c1)NC(C)=O)[C@@H](C)CC)C(=O)NCC(=O)N[C@@H](CC(=O)O)C(=O)N[C@@H](CCCNC(=N)N)C(=O)N[C@@H](Cc1ccccc1)C(N)=O (Ac-[Dap](Benzoyl(3-SO2F))IAEQLRRIGDRF-NH2)
IC50 (Bcl-2-related protein A1): > 400 nM
IC50 [1]: 23 nM

Molecule: CC[C@H](C)[C@H](NC(=O)[C@H](CCCNC(=N)N)NC(=O)[C@H](CCCNC(=N)N)NC(=O)[C@H](CC(C)C)NC(=O)[C@H](CCC(N)=O)NC(=O)[C@H](CCC(=O)O)NC(=O)[C@H](C)NC(=O)[C@@H](NC(=O)[C@H](CNC(=O)c1cc(S(=O)(=O)F)ccc1OC)NC(C)=O)[C@@H](C)CC)C(=O)NCC(=O)N[C@@H](CC(=O)O)C(=O)N[C@@H](CCCNC(=N)N)C(=O)N[C@@H](Cc1ccccc1)C(N)=O (Ac-[Dap](Benzoyl(2-OMe,5-SO2F))IAEQLRRIGDRF-NH2)
Activity [2]: Active
IC50 (Bcl-2-related protein A1): > 250 nM
Activity [3]: inactive
Activity [10]: inactive
Activity (A549 [11]): Active
Ki [4]: 17 nM
Activity [12]: inactive
Kinact [5]: 0.943 min⁻¹
remaining at 3.5 h [6]: 100%
half-life [7]: > 3.5 h
Activity [8]: Active
Activity (A549 [9]): inactive
IC50 [1]: 23.6 nM

Molecule: H-AIAQALRRIGDAY-OH
IC50 [1]: > 3600 nM

Molecule: H-AIAEQLRRIGDAF-NH2
IC50 [1]: 313 nM

Reference: ChEMBL document CHEMBL5055620, “Design, Synthesis, and Structural Characterization of Lysine Covalent BH3 Peptides Targeting Mcl-1” (J Med Chem, 2021)
